For one series, the system named is Huh-7. In words: Antiproliferative activity against human HuH7 cells after 72 hrs by MTT assay. It counts as functional, cell-based. To be noted: Huh-7, 72 h.
The subject of series [1] is Bel-7402. As to the kind of experiment: Induction of apoptosis in human Bel7402 cells assessed as increase in cleaved PARP level at 1 uM after 72 hrs by Western blot analysis. The class given is functional, cell-based. In a few lines:
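Subconfluent Bel7402 cells (1.5 × 10^5/mL) exposed to vehicle or compound for 72 h, then lysed. Lysates (0.05 mg/lane) run on 12% SDS-PAGE, transferred to nitrocellulose, blocked in 5% nonfat milk. Probed for Bax, Bcl-2, cleaved caspase-3 and cleaved PARP, with HRP secondary and chemiluminescence. Levels normalized to β-actin; three separate assays, mean ± SD.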

The species entered for series [2] is Homo sapiens. In words: Selectivity ratio of IC50 for human HDAC3 to IC50 for human HDAC6. In a few lines:
(§1)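 Recombinant human HDAC1, 3, 6 and 8 (fluorimetric kit) incubated with compound over a range of concentrations and Boc-Lys(Ac)-AMC substrate at 37 °C for 60 min. Reaction quenched with lysine developer; after 30 min, fluorescence read at ex 355/em 460 nm. Inhibition taken relative to control and IC50 fitted; ratios built from these IC50s.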

The species named for series [3] is Homo sapiens. As to the kind of experiment: Selectivity ratio of IC50 for HDAC1 (unknown origin) to IC50 for human HDAC6. In a few lines: as §1
Series [4] relates to Bel-7402. In words: Induction of autophagy in human Bel7402 cells assessed as accumulation of autophagic vacuoles at 1 uM after 24 hrs by acridine orange staining based fluorescence microscopic method. The class given is functional, cell-based. In a few lines:
(§2)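 Bel7402 cells (10 000) cultured overnight, then exposed to compound at 1.0 or 5.0 μM, or vehicle. Stained with 1 mg/mL acridine orange for 15−20 min, then dye removed. Red versus green fluorescence viewed by fluorescence microscopy at 400×. Representative images from three independent experiments.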

The subject of series [5] is Bel-7402. As to the kind of experiment: Effect on AKT expression in human Bel7402 cells at 1 to 2.5 uM after 24 to 72 hrs by Western blot analysis. It counts as ADME, cell-based. To be noted: bel-7402, 2.5 µM. In outline:
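Bel7402 cells (1.5 × 10^5/mL) exposed to compound at 1.0 and 2.5 μM for 24 or 72 h. Lysates (0.05 mg/lane) separated on 12% SDS-PAGE and blotted to nitrocellulose. Probed for total Akt, phospho-Akt (Ser473), total mTOR and phospho-mTOR, HRP secondary, chemiluminescent detection. Quantified from three separate assays, mean ± SD.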

Series [6] relates to Bel-7402. As to the kind of experiment: Induction of autophagy in human Bel7402 cells assessed as accumulation of autophagic vacuoles at 5 uM after 24 hrs by acridine orange staining based fluorescence microscopic method. It counts as functional, cell-based. In outline: as §2

Activity calls are given as the source filed them. The calls are words filed in the database; no cut-off is given here.

As for `COc1ccc(-c2nc(NCCCOc3ccc(/C=C/C(=O)NO)cc3OC)cc3c2[nH]c2ccccc23)cc1`, 1100 nM corresponded to half-maximal inhibition in the series with Huh-7 (IC50). The result with Bel-7402 [1], in the series with Bel-7402 [4] and in the series with Bel-7402 [6] was Active. Moreover, the Ratio IC50 in the series listed under Homo sapiens [2] was 7 to 11; in the series listed under Homo sapiens [3], 2. Besides, the Activity result with Bel-7402 [5] is “Non-Toxic”.

Values taken from ChEMBL document CHEMBL4376807, “Hydroxamic Acid Derivatives of β-Carboline/Hydroxycinnamic Acid Hybrids Inducing Apoptosis and Autophagy through the PI3K/Akt/mTOR Pathways” (J Nat Prod, 2019).
